Test results from ChEMBL document CHEMBL4602702, “Red-Emitting Dibenzodiazepinone Derivatives as Fluorescent Dualsteric Probes for the Muscarinic Acetylcholine M2 Receptor” (J Med Chem, 2020).
The source made the active and inactive calls. The rule behind the calls is not given here.

Experiments:
[1] = molecular target: T1, Muscarinic acetylcholine receptor M2 (Homo sapiens) (UniProt P08172); assay: Binding affinity to human muscarinic M2 receptor expressed in […] cells assessed as unspecific binding at Kd incubated in dark at 22 degree C for 2 hrs in presence of atropine by FACSCalibur flow cytometric saturation binding study relative to control; type: cell-based
T1 sequence (whole entry): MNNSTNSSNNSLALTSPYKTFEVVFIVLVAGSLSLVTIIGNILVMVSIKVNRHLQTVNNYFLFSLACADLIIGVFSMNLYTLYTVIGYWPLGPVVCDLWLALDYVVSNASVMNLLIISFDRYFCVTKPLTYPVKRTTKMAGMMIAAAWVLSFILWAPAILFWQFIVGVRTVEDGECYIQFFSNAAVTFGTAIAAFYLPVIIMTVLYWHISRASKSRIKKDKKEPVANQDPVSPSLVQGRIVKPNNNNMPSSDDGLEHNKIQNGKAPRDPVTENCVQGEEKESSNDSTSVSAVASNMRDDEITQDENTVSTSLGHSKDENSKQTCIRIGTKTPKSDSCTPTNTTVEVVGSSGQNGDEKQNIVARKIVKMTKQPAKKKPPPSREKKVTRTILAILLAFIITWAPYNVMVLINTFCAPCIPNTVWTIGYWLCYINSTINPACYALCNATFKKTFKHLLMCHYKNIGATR

[2] = molecular target: Muscarinic acetylcholine receptor M3 (Homo sapiens, UniProt P20309); assay: Displacement of [3H]-NMS from human muscarinic M3 receptor stably expressed in CHO-K9 cells by radioligand competitive binding assay; type: cell-based
Muscarinic acetylcholine receptor M3, sequence (P20309 whole entry): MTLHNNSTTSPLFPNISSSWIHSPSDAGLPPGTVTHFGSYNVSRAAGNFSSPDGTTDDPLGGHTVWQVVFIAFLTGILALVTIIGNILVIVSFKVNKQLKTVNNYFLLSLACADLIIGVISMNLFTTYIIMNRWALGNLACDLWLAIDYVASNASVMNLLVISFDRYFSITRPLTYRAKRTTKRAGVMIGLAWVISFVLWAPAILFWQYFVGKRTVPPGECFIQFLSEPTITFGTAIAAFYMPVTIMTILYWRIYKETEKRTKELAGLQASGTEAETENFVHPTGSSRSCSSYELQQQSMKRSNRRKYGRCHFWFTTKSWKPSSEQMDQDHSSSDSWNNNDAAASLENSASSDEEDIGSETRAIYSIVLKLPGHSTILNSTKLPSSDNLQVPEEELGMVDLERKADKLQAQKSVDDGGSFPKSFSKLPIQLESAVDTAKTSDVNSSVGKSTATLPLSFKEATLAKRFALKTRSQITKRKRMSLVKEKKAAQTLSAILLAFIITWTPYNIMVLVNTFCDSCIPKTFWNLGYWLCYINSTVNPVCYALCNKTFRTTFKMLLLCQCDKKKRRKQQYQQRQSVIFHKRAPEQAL
Method in brief: (§1)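 Equilibrium competition binding at live CHO-hMxR cells with [3H]NMS at M1 0.2, M2 0.2, M3 0.2, M4 0.1, M5 0.3 nM. […] Four-parameter logistic fit converted to pKi; at least three experiments in triplicate (some two).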

[3] = molecular target: T2, Muscarinic acetylcholine receptor M1 (Homo sapiens, UniProt P11229); assay: Displacement of [3H]-NMS from human muscarinic M1 receptor stably expressed in CHO-K9 cells by radioligand competitive binding assay; type: cell-based; method in brief: as §1
T2 sequence (P11229 whole entry): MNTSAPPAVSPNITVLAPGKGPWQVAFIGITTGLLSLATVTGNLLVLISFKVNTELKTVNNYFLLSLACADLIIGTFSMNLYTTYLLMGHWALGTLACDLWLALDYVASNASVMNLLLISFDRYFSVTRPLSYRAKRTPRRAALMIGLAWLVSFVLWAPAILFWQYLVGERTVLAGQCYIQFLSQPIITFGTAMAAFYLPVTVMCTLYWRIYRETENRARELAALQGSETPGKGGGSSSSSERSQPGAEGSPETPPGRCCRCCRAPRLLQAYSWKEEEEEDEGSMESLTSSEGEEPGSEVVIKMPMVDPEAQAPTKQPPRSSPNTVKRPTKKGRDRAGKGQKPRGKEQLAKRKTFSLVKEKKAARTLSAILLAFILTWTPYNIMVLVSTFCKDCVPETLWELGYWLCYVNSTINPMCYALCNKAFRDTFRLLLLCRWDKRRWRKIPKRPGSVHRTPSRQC

[4] = molecular target: T3, Muscarinic acetylcholine receptor M4 (Homo sapiens, UniProt P08173); assay: (§2) Antagonist activity at human muscarinic M4 receptor expressed in HEK293 cells co-expressing HA-Galphaq/i5 assessed as inhibition of carbachol-induced IP1 accumulation at 22 degree C pre-incubated for 180 mins followed by carbachol addition and further incubated at 37 degree C for 90 mins by HTRF assay; type: functional, cell-based
T3 sequence (P08173 whole entry): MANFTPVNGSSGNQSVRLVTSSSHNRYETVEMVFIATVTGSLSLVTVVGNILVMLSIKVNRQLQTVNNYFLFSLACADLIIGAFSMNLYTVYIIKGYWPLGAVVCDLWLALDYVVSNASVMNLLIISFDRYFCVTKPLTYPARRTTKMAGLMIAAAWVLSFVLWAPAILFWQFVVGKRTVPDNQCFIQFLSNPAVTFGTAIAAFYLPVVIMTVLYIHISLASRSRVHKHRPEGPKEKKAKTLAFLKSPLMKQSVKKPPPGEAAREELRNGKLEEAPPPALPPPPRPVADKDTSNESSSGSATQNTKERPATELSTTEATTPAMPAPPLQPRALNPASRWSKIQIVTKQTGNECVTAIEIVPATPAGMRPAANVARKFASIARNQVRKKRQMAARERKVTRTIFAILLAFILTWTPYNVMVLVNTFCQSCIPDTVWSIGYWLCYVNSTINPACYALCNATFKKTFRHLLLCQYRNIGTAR

[5] = molecular target: T4, Muscarinic acetylcholine receptor M2 (Homo sapiens, UniProt P08172); assay: Antagonist activity at human muscarinic M2 receptor expressed in HEK293 cells co-expressing HA-Galphaq/i5 assessed as inhibition of carbachol-induced IP1 accumulation at 37 degree C pre-incubated for 30 mins followed by carbachol addition and measured after 60 mins by HTRF assay; type: functional, cell-based
T4 sequence (P08172 whole entry): T1 sequence (whole entry)

[6] = molecular target: T1, Muscarinic acetylcholine receptor M2 (Homo sapiens); assay: Agonist activity at human muscarinic M2 receptor expressed in HEK293 cells co-expressing HA-Galphaq/i5 assessed as induction of Galphaq/i5-mediated IP1 accumulation by HTRF assay; type: functional, cell-based
Method in brief: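 HEK-293 cells transiently co-transfected with hM2R and hybrid Gαqi5-HA, run in agonist mode at 37 °C; IP1 accumulation measured. Carbachol control from 14 independent experiments in duplicate; test ligands from three or four independent experiments in duplicate.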

[7] = Chemical stability of compound in PBS buffer assessed as retention time at pH 7.4 and 22 degree C measured up to 48 hrs by RP-HPLC analysis; type: physicochemical; settings: pH 7.4, 48 h
Method in brief: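 Fluorescent ligand stability checked in PBS pH 7.4 over 48 h by RP-HPLC on a C18 column with an aqueous TFA/acetonitrile gradient, oven at 25 °C, detection at 220 nm.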

[8] = molecular target: T1, Muscarinic acetylcholine receptor M2 (Homo sapiens); assay: Binding affinity to human muscarinic M2 receptor expressed in CHO-K9 cells assessed as increase in intracellular fluorescence intensity at 30 nM incubated for 45 mins by confocal microscopy
[9] = molecular target: T4, Muscarinic acetylcholine receptor M2; assay: Displacement of [3H]-NMS from human muscarinic M2 receptor stably expressed in CHO-K9 cells by radioligand competitive binding assay; type: cell-based; method in brief: as §1
[10] = molecular target: T3, Muscarinic acetylcholine receptor M4; assay: Displacement of [3H]-NMS from human muscarinic M4 receptor stably expressed in CHO-K9 cells by radioligand competitive binding assay; type: cell-based; method in brief: as §1
[11] = molecular target: T4, Muscarinic acetylcholine receptor M2; assay: as §2, with “M2” for “M4”; type: functional, cell-based
Method in brief: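 HEK-hM2-Gαqi5-HA cells (transient transfection) preincubated with antagonist at 22 °C for 180 min, then carbachol 0.3 μM (≈EC80) added and incubation continued at 37 °C for 90 min. Readout is inhibition of IP1 accumulation as pIC50, mean ± SEM of n independent experiments, each in duplicate.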

[12] = molecular target: T4, Muscarinic acetylcholine receptor M2; assay: Binding affinity to human muscarinic M2 receptor expressed in CHO-K9 cells incubated in dark measured after 60 mins by Hoechst H33342 dye based confocal plate reader assay; type: cell-based
Method in brief: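 Live CHO-hMxR cells (M1 or M2) incubated with fluorescent ligand at 22 °C in the dark for 1 h, washed, then imaged at once by high-content confocal plate reader.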

Compound `CC1(C)C(/C=C/C=C/C=C2/N(CCCCCC(=O)NCc3cc(C(=O)NCCNC(=O)CCc4cn(CCCCC5CCN(CC(=O)N6c7ccccc7NC(=O)c7ccccc76)CC5)cn4)cc(C(=O)NCCNC(=O)CCc4cn(CCCCC5CCN(CC(=O)N6c7ccccc7NC(=O)c7ccccc76)CC5)cn4)c3)c3ccc(S(=O)(=O)O)cc3C2(C)C)=[N+](CCCCS(=O)(=O)[O-])c2ccccc21.O=C(O)C(F)(F)F.O=C(O)C(F)(F)F.O=C(O)C(F)(F)F` has an Activity [1] of under 5%, a Ki [2] of 75.9 nM and a Ki [3] of 2.29 nM. The IC50 [4] was 37.2 nM, the IC50 [5] was 24 nM and the Activity [6] was “inactive”. For the same compound, the Retention_time [7] was 10.4 min, the Activity [8] was “Active” and the Ki [9] was 0.631 nM. For the same compound, the Ki [10] was 2.88 nM, the IC50 [11] was 17.4 nM and the Kd ([12]; read-out: Kd) was 2.9 nM. It also gave a Kd ([12]; read-out: pKd (converted)) of 5.62 nM.
With `CC1(C)C(/C=C/C=C/C=C2/N(CCCCCC(=O)NCCN3CCN(CCCCC4CCN(CC(=O)N5c6ccccc6NC(=O)c6ccccc65)CC4)CC3)c3ccc(S(=O)(=O)O)cc3C2(C)C)=[N+](CCCCS(=O)(=O)[O-])c2ccccc21.O=C(O)C(F)(F)F.O=C(O)C(F)(F)F` the Activity [1] was 10%, the Ki [2] was 81.3 nM and the Ki [3] was 2.88 nM. The IC50 [4] was 102 nM, the IC50 [5] was 224 nM and the Activity [6] was “inactive”. For the same compound, the Retention_time [7] was 18.2 min, the Activity [8] was “Active” and the Ki [9] was 0.525 nM. For the same compound, the Ki [10] was 2.14 nM, the IC50 [11] was 38.9 nM and the Kd ([12]; read-out: Kd) was 5.3 nM. The Kd ([12]; read-out: pKd (converted)) was 4.68 nM.
`CC1(C)C(/C=C/C=C/C=C2/N(CCCCCC(=O)NCCNC(=O)CCc3cn(CCCCC4CCN(CC(=O)N5c6ccccc6NC(=O)c6ccccc65)CC4)cn3)c3ccc(S(=O)(=O)O)cc3C2(C)C)=[N+](CCCCS(=O)(=O)[O-])c2ccccc21.O=C(O)C(F)(F)F` showed an Activity [1] of 10%, a Ki [2] of 155 nM and a Ki [3] of 5.25 nM. The IC50 [4] was 138 nM, the IC50 [5] was 355 nM and the Activity [6] was “inactive”. For the same compound, the Retention_time [7] was 10.3 min, the Activity [8] was “Active” and the Ki [9] was 0.794 nM. For the same compound, the Ki [10] was 4.47 nM, the IC50 [11] was 57.5 nM and the Kd ([12]; read-out: Kd) was 12.6 nM. For the same compound, the Kd ([12]; read-out: pKd (converted)) was 11.5 nM.
